Reference: the RNAGym collection of RNA variant scans (doi:10.1126/science.aae0568)
Variants at the floor of the assay were thinned out.

B1: tRNA (parent)
chain: GUUCCGUUGGCGUAAUGGUAACGCGUCUCCCUCCUAAGGAGAAGACUGCGGGUUCGAGUCCCGUACGGAACG

Variants of: B1
Assay: yeast fitness relative to wild type (ratio to wild type); higher = fitter; tRNA-Arg(CCU), competitive growth, 37 C, YPD
In short: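 A pool of Saccharomyces cerevisiae strains, each with a tRNA-Arg(CCU) gene variant at the native genomic locus, was competed in YPD at 37°C for 24 hours across six parallel replicates. The variants had been chemically synthesised at a 3% per-site mutation rate over 69 sites, and gene amplicons before and after competition were read by 100-nucleotide paired-end sequencing. Darwinian fitness relative to wild type rested on changes in genotype frequencies. Genotypes required ≥ 100 starting reads, and estimates < 0.5 were set to 0.5.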

Row | Variant | yeast fitness
1 | GUUCAGUUGGCGUAAUGGUAACGGGUCUCCGUCCUAAGGAGAAGACUGCGCGUUCGAGGCCCGUACGGAACG | ≤ 0.5
2 | GUUCAGUUGGCGUAAUGGUAACGUGUCUCCCUCCUAAGGAGAAGACUGCGGGUUCGAGUCCCGUACGGCACG | 0.641
3 | GUUCAGUUGGCGUAAUGGUAACGCGUCUCCCUCGUAAGGAGAAGACUGGGGGUUCGAGUCCCGCACGGAACG | ≤ 0.5
4 | GUUCAGUUGGCGUAAUGGUAACGGGUCUCCCUCCUAAGGAGAAGACUGCGGGUUCGAGUCCCAUACGGAACG | ≤ 0.5
5 | GUUCAGUUGGCGUAAUGGUAACGCGUCUCCCUUCUAAGCAGAAGACUGCGGGUUAGAGUCCCGUACCGAACG | ≤ 0.5
6 | GUUCAGUUGGCGUAAUGGUAACGCGUCUCCCUCGUAAGGAGAAGACUGGGGGUUCGAGUCCCGUGCGGAACG | ≤ 0.5
7 | GUUCAGUUGGCGUAAUGGUAACGCGUCUCCGUCCUAAGGAGAAGACUGCGGGUUAGAGUCCCGUACGGAACG | ≤ 0.5
8 | GUUCAGUUGGCGUAAUGGUAACGUCUCUCGCUCCUAAGGAGAAGACUGCCGGUUCAAGUCCCGUAUGGAACG | ≤ 0.5
9 | GUUCAGUUGGCGUAAUGGUAACGCGUCUCGGCCCUAAGGAGAAGACUGCGGGUUCGAGUCCCGUACGGAACG | 0.598
10 | GUUCAGUUGGCGUAAUGGUAACGCGUGUCUCCCCUGUGGAGAAGACUGCGGGUUCGAGUCCCGUACAGAACG | ≤ 0.5
11 | GUUCAGUUGGCGUAAUGGUAACGCGUCUCCAUCCUACGGAGAAGAUUGCGGGUUCGAGUCCCGUACGGAACG | ≤ 0.5
12 | GUUCAGUUGGCGUAAUGGUAACGCGUCUCCUUCCUAAGGAGAAGACUCCGGGUUAGAGUCCCGUACGGCACG | ≤ 0.5
13 | GUUCAGUUGGCGUAAUGGUAACGCGUCUCCCUUCUGAGGAGAAGACUGCGGGUUCGAGUCCCGUACGGAACG | 0.532
14 | GUUCAGUUGGCGUAAUGGUAACGCGUUUCCCUCCUUAGGAGAAGACUGCGGGUUCGAGUCCCGUACGGAACG | ≤ 0.5
15 | GUUCAGUUGGCGUAAUGGUAACGCGUCUCUCUCCUAAGGACAAGACUGCGGGUUCGAGUCCCGUACGGAACG | ≤ 0.5
16 | GUUCAGUUGGCGUAAUGGUAACGCGUCUACCUCCUAAGGAGAAGACUGCGGGUUCGAGUCCCGUACGGAUCG | ≤ 0.5
17 | GUUCAGUUGGCGUAAUGGUAACGCGUAUCCCUCGUAAGGAGAAGACUGCGGGUUCGAGUCCCGUACGGAACG | 0.507
18 | GUUCAGUUGGCGUAAUGGUAACGCGUCUCCUUCCUACGGAGAAGACUGCGGGUUCGAGUCCCGUACGGAACG | 0.561
19 | GUUCAGUUGGCGUAAUGGUAACGCGUCUCCGUCCUAAGGAGAAGACUGCGGGUCCGAGUCCCGUACGGAACG | 0.588

Row | Variant | yeast fitness
20 | GUUCAGUUGGCGUAAUGGUAACGCGUCUCCGUCCUAAGGAGAAGACUGCGGGUUCGAGUCCCUUACGGAACG | ≤ 0.5
21 | GUUCAGUUGGCGUAAUGGUAACGCGUCUCCUUCCCAAGGAGAAGACUGGGGGUUCGAGUCCCGUACGGAACG | ≤ 0.5
22 | GUUCAGUUGGCGUAAUGGUAACGGGUCUCCCUCGUAAGGAGAAGACUGCGGGUUCGAGUCCCGUACGGAACG | ≤ 0.5
23 | GUUCAGUUGGCGUAAUGGUAACGCGUCUCCCUUCUAAGGAGAUGACUGGCGGUUCGAGUCUCGUAUGGAACG | ≤ 0.5
24 | GUUCAGUUGGCGUAAUGGUAACGCGUGUCCCUACUAAGGUGAAGACUCCGGGUACGAGUCCCGUACGGAACG | 0.506
25 | GUUCAGUUGGCGUAAUGGUAACGCGUCUCCAUCCUAAGGAGAAGACUGCGGGUUCGAGUCCCGUACGGAACG | 0.971
26 | GUUCAGUUGGCGUAAUGGUAACGCGUCUCCUUCCUAAGGAGAAGACUGCGGGUUCGAGUCCCGUACGGAACG | 0.885
27 | GUUCAGUUGGCGUAAUGGUAACGCGUCUCCGUCCUAAGGAGAAGACUGCGGGUUCGAGUCCCGUACGGAACG | 0.889
28 | GUUCAGUUGGCGUAAUGGUAACGCGUUUCCCUCCUAAGCAGAAGACUGCGGGUUCGAGUCCCGUACGGAACG | ≤ 0.5
29 | GUUCAGUUGGCGUAAUGGUAACGCGUCUGCCUCCUAGGGAAAUGACUGCGGGUUCGAGUCCCGUACGGAACG | ≤ 0.5
30 | GUUCAGUUGGCGUAAUGGUAACGCGUCUCCGUCCUAAGGAGAAGACUGCGGGUUCCACUCCCGUACGGAACG | ≤ 0.5
31 | GUUCAGUUGGCGUAAUGGUAACGCGUCUCCGUCCUAGGGAGAAGACUGCGGGUUCGAGUCCUCUACGGAACG | 0.577
32 | GUUCAGUUGGCGUAAUGGUAACGCGUUUCCCUCCUAAGGAGAAGACUGCGGGUUCGAGUCCCGUACGGUACG | 0.711
33 | GUUCAGUUGGCGUAAUGGUAACGCGUCUCCCUCGUAAGGAGAAGACUGCGGGUUCGAGUCCCGUAUGGAACG | ≤ 0.5
34 | GUUCAGUUGGCGUAAUGGUAACGGGUCUCCGUCCUAAGGAGAAGACUGCGGGUUCGAGUCCCGUACGGAACG | 0.555
35 | GUUCAGUUGGCGUAAUGGUAACGCGUCUCCCUUCUAAGGAGAAGACUGCGGGUUCGAGUCCCGUACGGAACG | 0.603
36 | GUUCAGUUGGCGUAAUGGUAACGCGUCUCCCUACUAAGGAGAAGACUGCGGGUUCGAGUCCCGUACGGAACG | 0.67
37 | GUUCAGUUGGCGUAAUGGUAACGUGUCUCCCUCCUAAGGAGAAGACUGCGGGUUCGAGUCCUGUACGGAACG | 0.624
38 | GUUCAGUUGGCGUAAUGGUAACGCGUUUCCCUCCUAUGGAGAAGACUGCGGGUUCGAGUCCCGUACGGAACG | ≤ 0.5
